The values that follow come from ChEMBL document CHEMBL1134459 (J Med Chem, 2001).

Data set [1] deals with T1, Intercellular adhesion molecule 1 (Homo sapiens, UniProt P05362). Briefly: In vitro inhibitory potency compared to TNF-alpha induced Intercellular adhesion molecule-1 in human endothelial cells (ELISA assay). The class given is cell-based, Endothelial cell. In outline: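 Primary HUVECs seeded at 5 × 10^4 cells/mL in EBM/2% FBS with supplements. After 24 h of compound at 37 °C, TNFα was added to 5 ng/mL final for 6 h at 37 °C. Cell-surface ICAM-1 was detected with a mouse monoclonal antibody, then HRP anti-mouse IgG and OPD, with absorbance at 490 nm. Triplicate determinations.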
In general terms: An ELISA detects its analyte on a solid surface through an enzyme-linked reagent.

Data set [2] concerns the target T1, Intercellular adhesion molecule 1. Nature of the data set: Inhibition of intercellular adhesion molecule-1 (ICAM1) in human endothelial cells. The class given is cell-based, Endothelial cell. In outline:
(§1)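 Whole-cell ELISA on primary HUVECs plated at 5 × 10^4 cells/mL in EBM/2% FBS with growth supplements. Compound preincubated 24 h at 37 °C, then inducer added (TNFα at 5 ng/mL final, or IL-1β or PMA in its place) for 6 h at 37 °C. Mouse monoclonal anti-E-selectin, anti-ICAM-1 or anti-VCAM-1 was applied overnight at 4 °C, then HRP anti-mouse IgG. Detection with OPD, A490. Triplicate assays.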

Data set [3] shares this target. Nature of the data set: In vitro inhibitory potency compared to PMA induced Intercellular adhesion molecule-1 expression in human endothelial cells (ELISA assay). The class given is cell-based, Endothelial cell. In outline:
(§2)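 Primary HUVECs seeded at 5 × 10^4 cells/mL in EBM/2% FBS with EGF, bovine brain extract and gentamicin. Compound added next day for 24 h at 37 °C, then inducer (IL-1β or PMA, level not stated) for 6 h at 37 °C. Whole-cell ELISA used mouse monoclonal anti-ICAM-1 or anti-VCAM-1, HRP donkey anti-mouse IgG and OPD, read at 490 nm. Run in triplicate.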

The target in data set [4] is T2, E-selectin (Homo sapiens) (UniProt P16581).
T2 sequence (whole entry): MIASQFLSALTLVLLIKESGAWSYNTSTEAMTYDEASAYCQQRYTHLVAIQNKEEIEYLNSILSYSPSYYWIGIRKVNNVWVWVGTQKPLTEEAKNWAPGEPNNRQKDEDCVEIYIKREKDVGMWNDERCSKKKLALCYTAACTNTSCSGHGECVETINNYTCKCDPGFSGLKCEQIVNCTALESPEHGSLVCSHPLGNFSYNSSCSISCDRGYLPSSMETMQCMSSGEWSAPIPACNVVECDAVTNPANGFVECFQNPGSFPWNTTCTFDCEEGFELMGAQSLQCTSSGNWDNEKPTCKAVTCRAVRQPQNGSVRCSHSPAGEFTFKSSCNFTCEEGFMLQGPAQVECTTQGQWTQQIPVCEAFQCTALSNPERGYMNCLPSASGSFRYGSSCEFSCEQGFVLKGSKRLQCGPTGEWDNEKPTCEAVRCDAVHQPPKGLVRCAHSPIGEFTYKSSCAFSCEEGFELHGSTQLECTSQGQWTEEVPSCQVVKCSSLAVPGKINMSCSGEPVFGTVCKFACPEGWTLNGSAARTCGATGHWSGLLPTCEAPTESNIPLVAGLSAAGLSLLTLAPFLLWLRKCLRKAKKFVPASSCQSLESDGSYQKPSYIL
Nature of the data set: In vitro inhibitory potency compared to PMA induced Selectin E expression in human endothelial cells (ELISA assay) at 1 uM. The class given is cell-based. Conditions: Endothelial cell. In outline: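 HUVEC whole-cell ELISA with PMA substituted for TNFα as inducer. Compound preincubated 24 h at 37 °C, then 6 h induction at 37 °C. E-selectin detected with mouse monoclonal antibody and HRP anti-mouse IgG, OPD development, A490. Value given as percent inhibition at a single concentration of 1 µM.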

Data set [5] concerns the target T3, E-selectin (Homo sapiens, UniProt P16581).
T3 sequence (P16581 whole entry): T2 sequence (whole entry)
Nature of the data set: Inhibition of selectin E in human endothelial cells. The class given is cell-based, Endothelial cell. Summed up: as §1

Data set [6] deals with T3, E-selectin. Nature of the data set: In vitro inhibitory potency compared to IL1-beta induced Selectin E in human endothelial cells (ELISA assay). The class given is cell-based, Endothelial cell. In outline: as §1
The target in data set [7] is T3, E-selectin. Nature of the data set: In vitro inhibitory potency compared to TNF-alpha induced Selectin E expression in human endothelial cells (ELISA assay). The class given is cell-based, Endothelial cell. In outline:
as §1

Data set [8] has as its target T1, Intercellular adhesion molecule 1. Briefly: In vitro inhibitory potency compared to IL1-beta induced Intercellular adhesion molecule-1 in human endothelial cells (ELISA assay). The class given is cell-based, Endothelial cell. In outline:
as §2

In data set [9] the target is T4, Vascular cell adhesion protein 1 (Homo sapiens) (UniProt P19320).
T4 sequence (whole entry): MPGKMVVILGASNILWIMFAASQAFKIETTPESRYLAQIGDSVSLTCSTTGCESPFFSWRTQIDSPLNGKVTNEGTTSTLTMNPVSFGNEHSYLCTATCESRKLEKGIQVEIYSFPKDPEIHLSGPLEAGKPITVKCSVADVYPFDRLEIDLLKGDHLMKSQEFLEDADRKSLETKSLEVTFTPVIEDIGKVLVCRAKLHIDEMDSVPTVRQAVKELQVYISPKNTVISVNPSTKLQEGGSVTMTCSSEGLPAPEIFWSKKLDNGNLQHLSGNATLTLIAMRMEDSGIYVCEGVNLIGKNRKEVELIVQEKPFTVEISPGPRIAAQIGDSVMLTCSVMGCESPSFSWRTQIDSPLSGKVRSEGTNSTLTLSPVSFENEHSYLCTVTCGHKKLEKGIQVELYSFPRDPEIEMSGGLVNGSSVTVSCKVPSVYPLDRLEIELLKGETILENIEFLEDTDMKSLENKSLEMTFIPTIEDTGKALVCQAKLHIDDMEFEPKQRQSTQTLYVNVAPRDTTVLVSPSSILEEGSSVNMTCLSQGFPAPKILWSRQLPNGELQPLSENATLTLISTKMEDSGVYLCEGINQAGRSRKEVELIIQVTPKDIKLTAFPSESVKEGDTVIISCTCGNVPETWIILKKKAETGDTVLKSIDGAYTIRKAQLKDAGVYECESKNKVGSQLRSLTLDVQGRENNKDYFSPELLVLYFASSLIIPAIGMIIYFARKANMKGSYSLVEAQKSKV
Conditions: Endothelial cell.

Data set [10] deals with T1, Intercellular adhesion molecule 1. Nature of the data set: In vitro inhibitory potency compared to PMA induced Intercellular adhesion molecule-1 in human endothelial cells (ELISA assay). The class given is cell-based, Endothelial cell. Summed up: as §1
Data set [11] concerns the target T3, E-selectin. Briefly: In vitro inhibitory potency compared to TNF-alpha induced Selectin E in human endothelial cells (ELISA assay). The class given is cell-based, Endothelial cell. Summed up:
as §1

A short description of data set [12]: Toxicity in HUVEC cell lysates. The settings on record: human. The class given is cell-based, Lysate. Summed up: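 Primary HUVECs were plated at 5 × 10^4 cells/mL in EBM/2% FBS with human EGF, bovine brain extract and gentamicin. The next day, compounds were added, at up to 100 µM. TNFα was then added as in the cell ELISA. About 24 h after compound addition, MTS reagent was added, cells were incubated a further 2 h at 37 °C, and absorbance was read at 490 nm.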

For data set [13], the target named is T1, Intercellular adhesion molecule 1. Briefly: In vitro inhibitory potency compared to TNF-alpha induced Intercellular adhesion molecule-1 expression in human endothelial cells (ELISA assay). The class given is cell-based, Endothelial cell. In outline: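 Primary HUVECs plated at 5 × 10^4 cells/mL in EBM/2% FBS with growth supplements; next day compound added, 24 h at 37 °C, then TNFα to 5 ng/mL final, 6 h at 37 °C. Cell ELISA: mouse monoclonal anti-ICAM-1 overnight at 4 °C, HRP donkey anti-mouse IgG, OPD, absorbance 490 nm; triplicate assay.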

For data set [14] the target is unchanged. Nature of the data set: In vitro inhibitory potency compared to IL1-beta induced Intercellular adhesion molecule-1 expression in human endothelial cells (ELISA assay). The class given is cell-based, Endothelial cell. Summed up: (§3)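 Primary HUVECs plated at 5 × 10^4 cells/mL in EBM/2% FBS with growth supplements; next day compound added, 24 h at 37 °C, then IL-1β substituted for TNFα as inducer, 6 h at 37 °C. Cell ELISA: mouse monoclonal anti-ICAM-1 or anti-E-selectin (ELAM-1) overnight at 4 °C, HRP donkey anti-mouse IgG, OPD, absorbance 490 nm.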

Data set [15] has as its target T3, E-selectin. Nature of the data set: In vitro inhibitory potency compared to IL1-beta induced Selectin E expression in human endothelial cells (ELISA assay). The class given is cell-based, Endothelial cell. In outline:
as §3

Data set [16] has as its target T4, Vascular cell adhesion protein 1 (Homo sapiens). Conditions: Endothelial cell. The source holds these as a separate data set.
Data set [17] in a line: Inhibition of selectin E in human endothelial cells. Conditions: endothelial cell.
A short description of data set [18]: Inhibition of intercellular adhesion molecule-1 (ICAM1) in human endothelial cells. The settings on record: endothelial cell.

T1 sequence (P05362 whole entry): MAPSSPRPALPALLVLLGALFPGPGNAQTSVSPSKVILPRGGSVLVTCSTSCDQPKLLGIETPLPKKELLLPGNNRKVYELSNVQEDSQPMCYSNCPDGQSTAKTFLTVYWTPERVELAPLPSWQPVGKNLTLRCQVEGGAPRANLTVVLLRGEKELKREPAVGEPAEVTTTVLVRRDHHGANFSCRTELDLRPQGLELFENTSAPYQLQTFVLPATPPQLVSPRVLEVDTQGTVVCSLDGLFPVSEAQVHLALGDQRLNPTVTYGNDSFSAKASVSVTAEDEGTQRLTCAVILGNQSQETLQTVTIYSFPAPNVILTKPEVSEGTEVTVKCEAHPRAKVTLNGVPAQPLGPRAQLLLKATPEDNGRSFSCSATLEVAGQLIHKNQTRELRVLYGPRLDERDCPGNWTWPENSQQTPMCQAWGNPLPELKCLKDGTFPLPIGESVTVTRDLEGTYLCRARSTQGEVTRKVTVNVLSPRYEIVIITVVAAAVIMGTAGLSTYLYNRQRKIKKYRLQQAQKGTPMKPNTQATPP

As for `CNC(=O)c1cc2c(Oc3ccc(Cl)cc3)cncc2s1`, the IC50 amounted to 15 nM in [1]; 17 nM in data set [2]; 15 nM in data set [3]; 8 nM against E-selectin [5]; 25 nM on E-selectin [6]; 20 nM at E-selectin [7]. This compound also came in with an IC50 in data set [8] of 10 nM. In addition, the inhibition in data set [4] came to 43%. The compound further came in with an Inhibition at 1uM in data set [9] of 49%.

In the case of `CNC(=O)c1cc2c(Oc3ccc(COCCOCCOC)cc3)cncc2s1`, the IC50 in data set [1] is 5 nM; in [2], 5 nM; in data set [10], 5 nM; against E-selectin [5] it was 6 nM; against E-selectin [6] it was 5 nM; against E-selectin [11], 4 nM. This compound also returned an IC50 in data set [8] of 2 nM. Also, the inhibition in [4] is 46%.

For the compound `Cc1ccc(Sc2cncc3sc(C(N)=O)cc23)cc1`, the half-maximal inhibitory concentration (IC50) in data set [12] is 152000 nM; in data set [13] it was 15 nM; in data set [14], 10 nM; in data set [3], 30 nM; against E-selectin [15], 25 nM; against E-selectin [7], 15 nM. Also, the half-inhibitory concentration (IC50) in [17] was 20 nM; in data set [18], 25 nM. In addition, the inhibition in data set [4] turned out to be 44%. This compound came in with an Inhibition at 1uM in data set [16] of 45%.

As usually defined, the IC50 is the concentration at which inhibition is half-maximal. By inhibition is commonly meant the percentage by which the read-out fell short of the control. A high value points to a response far below the control. Usually Inhibition stands for the change of the read-out against control, counted positive when it falls. Higher therefore signals a response far below the control.
